Measurements from ChEMBL document CHEMBL1131010, “Inhibition of human neutrophil elastase. 4. Design, synthesis, X-ray crystallographic analysis, and structure-activity relationships for a series of P2-modified, orally active peptidyl pentafluoroethyl ketones” (J Med Chem, 1998).

Key:
Format in all cases: functional, Cricetulus griseus
Cricetinae gen. sp. [1] = experiment: In vivo HNE inhibitory activity of lung hemorrhage in 6-8 hamsters; set-up: concentration or dose not given beside the values
In short: (§1)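 Hamsters dosed orally at 1, 1.5, 2 or 4 h before intratracheal instillation of HNE (25 µg). Animals were killed 1 h after HNE and lungs lavaged with saline. BAL hemoglobin was read spectrophotometrically at 536-546 nm. % inhibition of hemorrhage is relative to vehicle-treated animals, given as mean ± SEM of 6-8 hamsters, with p < 0.05 as significance.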

Cricetinae gen. sp. [2] = experiment: In vivo percent inhibition of lung hemorrhage in 6-8 hamsters after administration of 25 mg/kg 1 hr before intratracheal instillation of HNE (25 ug); in short: as §1
Cricetinae gen. sp. [3] = experiment: In vivo percent inhibition of lung hemorrhage in 6-8 hamsters administration of 25 mg/kg 1 hr before intratracheal instillation of HNE (25 ug); in short: as §1
Cricetinae gen. sp. [4] = experiment: In vivo percent inhibition of lung hemorrhage in 6-8 hamsters administration of 25 mg/kg 2 hr before intratracheal instillation of HNE (25 ug); in short: as §1
Cricetinae gen. sp. [5] = experiment: In vivo percent inhibition of lung hemorrhage in 6-8 hamsters administration of 25 mg/kg 2 hours before intratracheal instillation of HNE (25 ug); in short: as §1
Cricetinae gen. sp. [6] = experiment: In vivo percent inhibition of lung hemorrhage in 6-8 hamsters administration of 25 mg/kg 1 hour before intratracheal instillation of HNE (25 ug); in short: as §1
Cricetinae gen. sp. [7] = experiment: In vivo percent inhibition of lung hemorrhage in 6-8 hamsters administration of 25 mg/kg 4 hr before intratracheal instillation of HNE (25 ug); in short: as §1

CC(C)C(NC(=O)[C@@H]1CSCN1C(=O)[C@@H](NC(=O)c1ccc(C(=O)N2CCOCC2)cc1)C(C)C)C(=O)C(F)(F)C(F)(F)F (stereo not given in full)
Inhibition (Cricetinae gen. sp. [1]): 0%

CC(C)C(NC(=O)[C@H]1CC(OCc2ccccc2)CN1C(=O)[C@@H](NC(=O)c1ccc(C(=O)N2CCOCC2)cc1)C(C)C)C(=O)C(F)(F)C(F)(F)F (stereo not given in full)
Inhibition (Cricetinae gen. sp. [1]): 7%

CC(C)C(NC(=O)[C@H]1CCN1C(=O)[C@@H](NC(=O)c1ccc(C(=O)N2CCOCC2)cc1)C(C)C)C(=O)C(F)(F)C(F)(F)F (stereo not given in full)
inhibition in vivo at 25 mg/kg (Cricetinae gen. sp. [2]): 57% | Inhibition (Cricetinae gen. sp. [1]): 79%

CC(C)C(NC(=O)[C@@H]1CCCN1C(=O)[C@@H](NC(=O)c1ccc(C(=O)N2CCOCC2)cc1)C(C)C)C(=O)C(F)(F)C(F)(F)F (stereo not given in full)
Inhibition (Cricetinae gen. sp. [1]): 74%

CC(C)C(NC(=O)C1CCCCN1C(=O)[C@@H](NC(=O)c1ccc(C(=O)N2CCOCC2)cc1)C(C)C)C(=O)C(F)(F)C(F)(F)F (stereo not given in full)
inhibition in vivo at 25 mg/kg (Cricetinae gen. sp. [3]): 43% | inhibition in vivo at 25 mg/kg (Cricetinae gen. sp. [4]): 39% | Inhibition (Cricetinae gen. sp. [1]): 54%

CC(C)C(NC(=O)[C@@H]1CCCN1C(=O)[C@@H](NC(=O)c1ccc(C(=O)N2CCOCC2)cc1)C(C)C)C(=O)C(F)(F)C(F)(F)C(F)(F)F (stereo not given in full)
inhibition in vivo at 25 mg/kg (Cricetinae gen. sp. [5]): 25% | inhibition in vivo at 25 mg/kg (Cricetinae gen. sp. [6]): 30% | Inhibition (Cricetinae gen. sp. [1]): 47%

CC(C)C(NC(=O)C1CC(O)CN1C(=O)[C@@H](NC(=O)c1ccc(C(=O)N2CCOCC2)cc1)C(C)C)C(=O)C(F)(F)C(F)(F)F (stereo not given in full)
Inhibition (Cricetinae gen. sp. [1]): 0%

CC(=O)OC1CC(C(=O)NC(C(=O)C(F)(F)C(F)(F)F)C(C)C)N(C(=O)[C@@H](NC(=O)c2ccc(C(=O)N3CCOCC3)cc2)C(C)C)C1 (stereo not given in full)
inhibition in vivo at 25 mg/kg (Cricetinae gen. sp. [7]): 0% | inhibition in vivo at 25 mg/kg (Cricetinae gen. sp. [4]): 0% | Inhibition (Cricetinae gen. sp. [1]): 0%
